Among the data in ChEMBL document CHEMBL3627681, “Synthesis and biological evaluation of 1,3-diaryl pyrazole derivatives as potential antibacterial and anti-inflammatory agents” (2015) are MIC, inhibition in vivo and Ratio values, retold here.

≈ marks a conversion by molar mass, not a printed value.

By MIC is commonly meant the smallest concentration in the dilution series that meets the test's criterion for growth inhibition. Read a low MIC as greater potency. In general, inhibition in vivo refers to the relative decrease from the control value, in per cent.

For assay [1], the system named is Escherichia coli. The assay can be described thus: Antibacterial activity against Escherichia coli CCARM 1356 after 24 hrs by two-fold serial dilution method. Format: functional. As to conditions: CCARM 1356, 24 h. The method in brief: (§1)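 Broth microdilution in Mueller-Hinton broth over final concentrations of 64–0.5. Bacteria were grown to mid-log phase and diluted 1000-fold, then inoculated at 10⁵ CFU/mL. Compounds were dissolved in DMSO, with final DMSO at most 0.05%. Plates were incubated 24 h at 37 °C and growth read as absorbance at 650 nm. MIC is the concentration giving complete growth inhibition. Three independent runs.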

Another assay relates to Mus musculus. The assay can be described thus: Antiinflammatory activity in mouse assessed as inhibition of xylene-induced ear edema at 50 mg/kg, ip administered 30 mins before xylene challenge relative to control. Format: functional. The method in brief: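 Mice received compound freshly dissolved in DMSO, 50 mg/kg ip at 0.05 mL/20 g body weight; vehicle controls got DMSO alone. After 30 min, 20 µL xylene was applied to the right ear. After a further 30 min, 7 mm plugs were cut from treated and untreated ears and edema taken as their weight difference. Result is % edema reduction versus vehicle controls.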

The next assay relates to Streptococcus mutans. As to the kind of experiment: Antibacterial activity against Streptococcus mutans 3065 after 24 hrs by two-fold serial dilution method. Format: functional. As to conditions: Streptococcus mutans, 3065, 24 h. The method in brief: as §1
Assay [2] relates to Staphylococcus aureus. The assay can be described thus: Antibacterial activity against quinolone-resistant Staphylococcus aureus CCARM 3519 after 24 hrs by two-fold serial dilution method. Format: functional. As to conditions: CCARM 3519, 24 h. The method in brief:
(§2)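 Broth microdilution in Mueller-Hinton broth. Bacteria grown to mid-log phase, diluted 1000-fold, and inoculated at 10⁵ CFU/mL. Test compounds in DMSO, final DMSO not above 0.05%, final concentrations 64-0.5 µg/mL. Incubation 24 h at 37 °C, growth read as absorbance at 650 nm. MIC taken as the lowest concentration giving complete growth inhibition. Run three times.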

For assay [3], the system named is Staphylococcus aureus. As to the kind of experiment: Antibacterial activity against quinolone-resistant Staphylococcus aureus CCARM 3505 after 24 hrs by two-fold serial dilution method. Format: functional. As to conditions: CCARM 3505, 24 h. The method in brief:
as §2

Assay [4] relates to Staphylococcus aureus. The assay can be described thus: Antibacterial activity against Staphylococcus aureus RN4220 after 24 hrs by two-fold serial dilution method. The assay is classed as functional. As to conditions: RN4220, 24 h. The method in brief:
as §2

The subject of assay [5] is Staphylococcus aureus. The assay can be described thus: Antibacterial activity against methicillin-resistant Staphylococcus aureus CCARM 3167 after 24 hrs by two-fold serial dilution method. Format: functional. As to conditions: CCARM 3167, 24 h. The method in brief: as §2
Assay [6] relates to Escherichia coli. The assay can be described thus: Ratio of moxifloxacin MIC to compound MIC for Escherichia coli CCARM 1356 after 24 hrs by two-fold serial dilution method. The assay is classed as functional.
The subject of assay [7] is Staphylococcus aureus. The assay can be described thus: Antibacterial activity against Staphylococcus aureus 209 after 24 hrs by two-fold serial dilution method. Format: functional. As to conditions: Staphylococcus aureus, 209, 24 h. The method in brief: as §2
Assay [8] relates to Staphylococcus aureus. As to the kind of experiment: Antibacterial activity against Staphylococcus aureus 503 after 24 hrs by two-fold serial dilution method. Format: functional. As to conditions: Staphylococcus aureus, 503, 24 h. The method in brief:
as §2

Assay [9] concerns Pseudomonas aeruginosa. The assay can be described thus: Antibacterial activity against Pseudomonas aeruginosa 2004 after 24 hrs by two-fold serial dilution method. Format: functional. As to conditions: Pseudomonas aeruginosa, 2004, 24 h. The method in brief:
as §1

Assay [10] has as its system Escherichia coli. As to the kind of experiment: Antibacterial activity against Escherichia coli KCTC 1924 after 24 hrs by two-fold serial dilution method. The assay is classed as functional. As to conditions: KCTC 1924, 24 h. The method in brief:
as §1

The test system of assay [11] is Pseudomonas aeruginosa. As to the kind of experiment: Antibacterial activity against Pseudomonas aeruginosa 2742 after 24 hrs by two-fold serial dilution method. Format: functional. As to conditions: Pseudomonas aeruginosa, 2742, 24 h. The method in brief: as §1
For assay [12], the system named is Staphylococcus aureus. The assay can be described thus: Antibacterial activity against methicillin-resistant Staphylococcus aureus CCARM 3506 after 24 hrs by two-fold serial dilution method. Format: functional. As to conditions: CCARM 3506, 24 h. The method in brief: as §2
The next assay deals with Salmonella typhimurium. The assay can be described thus: Antibacterial activity against Salmonella typhimurium 2421 after 24 hrs by two-fold serial dilution method. As to conditions: Salmonella enterica, 2421, 24 h. Format: functional, Salmonella enterica subsp. enterica serovar Typhimurium. The method in brief: as §1
In a further assay the test system is Candida albicans. As to the kind of experiment: Antifungal activity against Candida albicans 7535 by two-fold serial dilution method. Format: functional.
The subject of assay [13] is Staphylococcus aureus. As to the kind of experiment: Ratio of moxifloxacin MIC to compound MIC for quinolone-resistant Staphylococcus aureus CCARM 3505 after 24 hrs by two-fold serial dilution method. The assay is classed as functional.
The test system of assay [14] is Staphylococcus aureus. The assay can be described thus: Ratio of gatifloxacin MIC to compound MIC for quinolone-resistant Staphylococcus aureus CCARM 3519 after 24 hrs by two-fold serial dilution method. The assay is classed as functional.
The test system of assay [15] is Staphylococcus aureus. As to the kind of experiment: Ratio of gatifloxacin MIC to compound MIC for quinolone-resistant Staphylococcus aureus CCARM 3505 after 24 hrs by two-fold serial dilution method. The assay is classed as functional.

In the case of `COc1ccc(-c2nn(-c3ccc([N+](=O)[O-])cc3[N+](=O)[O-])cc2/C=N/NC(=N)N)cc1`, the MIC in the assay with Escherichia coli [1] is 8 µg/mL (≈ 18.9 µM); in the assay on Streptococcus mutans, 8 µg/mL (≈ 18.9 µM); against Staphylococcus aureus [2], 4 µg/mL (≈ 9.43 µM); with Staphylococcus aureus [3], 4 µg/mL (≈ 9.43 µM); with Staphylococcus aureus [4] it was 4 µg/mL (≈ 9.43 µM); in the assay with Staphylococcus aureus [5], 4 µg/mL (≈ 9.43 µM). Also, the minimum inhibitory concentration (MIC) against Staphylococcus aureus [7] is 4 µg/mL (≈ 9.43 µM); with Staphylococcus aureus [8], 4 µg/mL (≈ 9.43 µM); with Pseudomonas aeruginosa [9] it was over 64 µg/mL; with Escherichia coli [10] it was 4 µg/mL (≈ 9.43 µM); against Pseudomonas aeruginosa [11], over 64 µg/mL; against Staphylococcus aureus [12] it was 2 µg/mL (≈ 4.71 µM). The results for the MIC against Salmonella typhimurium and against Candida albicans were 8 µg/mL (≈ 18.9 µM) and 2 µg/mL (≈ 4.71 µM), respectively. In addition, in the assay on Mus musculus, the inhibition in vivo at 50 mg/kg turned out to be 86.5%. The Ratio with Escherichia coli [6] is given as 16.

`N=C(N)N/N=C/c1cn(-c2ccc([N+](=O)[O-])cc2[N+](=O)[O-])nc1-c1ccc(Cl)cc1Cl`: the MIC against Escherichia coli [1] worked out at 8 µg/mL (≈ 17.3 µM); against Streptococcus mutans, 4 µg/mL (≈ 8.63 µM); in the assay with Staphylococcus aureus [2], 2 µg/mL (≈ 4.32 µM); with Staphylococcus aureus [3], 2 µg/mL (≈ 4.32 µM); in the assay on Staphylococcus aureus [4] it was 2 µg/mL (≈ 4.32 µM); against Staphylococcus aureus [5] it was 2 µg/mL (≈ 4.32 µM). In addition, the MIC in the assay with Staphylococcus aureus [7] is 2 µg/mL (≈ 4.32 µM); with Staphylococcus aureus [8], 2 µg/mL (≈ 4.32 µM); in the assay with Pseudomonas aeruginosa [9], over 64 µg/mL; in the assay on Escherichia coli [10] it was 2 µg/mL (≈ 4.32 µM); in the assay with Pseudomonas aeruginosa [11], over 64 µg/mL; with Staphylococcus aureus [12], 2 µg/mL (≈ 4.32 µM). Moreover, the minimal inhibitory concentration (MIC) in the assay with Salmonella typhimurium was 8 µg/mL (≈ 17.3 µM); against Candida albicans it was 2 µg/mL (≈ 4.32 µM). The inhibition in vivo at 50 mg/kg in the assay with Mus musculus was determined as 61.9%. For the same compound, the Ratio turned out to be 2 with Staphylococcus aureus [13], 16 in the assay with Escherichia coli [6], 2 in the assay on Staphylococcus aureus [14] and 4 in the assay with Staphylococcus aureus [15].

For the compound `COc1cccc(-c2nn(-c3ccc([N+](=O)[O-])cc3[N+](=O)[O-])cc2/C=N/NC(=N)N)c1`, the MIC against Escherichia coli [1] is 8 µg/mL (≈ 18.9 µM); in the assay on Streptococcus mutans it was 8 µg/mL (≈ 18.9 µM); against Staphylococcus aureus [2], 4 µg/mL (≈ 9.43 µM); in the assay with Staphylococcus aureus [3], 4 µg/mL (≈ 9.43 µM); against Staphylococcus aureus [4] it was 4 µg/mL (≈ 9.43 µM); in the assay with Staphylococcus aureus [5] it was 4 µg/mL (≈ 9.43 µM). Besides, the MIC was 4 µg/mL (≈ 9.43 µM) against Staphylococcus aureus [7]; 4 µg/mL (≈ 9.43 µM) against Staphylococcus aureus [8]; over 64 µg/mL with Pseudomonas aeruginosa [9]; 4 µg/mL (≈ 9.43 µM) with Escherichia coli [10]; over 64 µg/mL with Pseudomonas aeruginosa [11]; 2 µg/mL (≈ 4.71 µM) in the assay with Staphylococcus aureus [12]. In addition, the minimum inhibitory concentration (MIC) with Salmonella typhimurium turned out to be 8 µg/mL (≈ 18.9 µM); against Candida albicans, 2 µg/mL (≈ 4.71 µM). The inhibition in vivo at 50 mg/kg in the assay on Mus musculus is 67.3%. In addition, in the assay with Escherichia coli [6], the Ratio came out at 16.

On to `N=C(N)N/N=C/c1cn(-c2ccc([N+](=O)[O-])cc2[N+](=O)[O-])nc1-c1ccc(F)cc1`, for which the MIC with Escherichia coli [1] was found to be 8 µg/mL (≈ 19.4 µM); in the assay with Streptococcus mutans it was 8 µg/mL (≈ 19.4 µM); against Staphylococcus aureus [2], 4 µg/mL (≈ 9.7 µM); in the assay on Staphylococcus aureus [3] it was 4 µg/mL (≈ 9.7 µM); in the assay on Staphylococcus aureus [4], 4 µg/mL (≈ 9.7 µM); in the assay on Staphylococcus aureus [5], 4 µg/mL (≈ 9.7 µM). In addition, the MIC is 4 µg/mL (≈ 9.7 µM) in the assay with Staphylococcus aureus [7]; 4 µg/mL (≈ 9.7 µM) against Staphylococcus aureus [8]; over 64 µg/mL against Pseudomonas aeruginosa [9]; 4 µg/mL (≈ 9.7 µM) against Escherichia coli [10]; over 64 µg/mL against Pseudomonas aeruginosa [11]; 4 µg/mL (≈ 9.7 µM) against Staphylococcus aureus [12]. Moreover, the MIC against Salmonella typhimurium was 8 µg/mL (≈ 19.4 µM); against Candida albicans, 2 µg/mL (≈ 4.85 µM). Also, the inhibition in vivo at 50 mg/kg in the assay with Mus musculus was 61.9%. The Ratio in the assay on Escherichia coli [6] worked out at 16.

For the compound `Cc1cccc(-c2nn(-c3ccc([N+](=O)[O-])cc3[N+](=O)[O-])cc2/C=N/NC(=N)N)c1`, the MIC stood at 8 µg/mL (≈ 19.6 µM) in the assay with Escherichia coli [1]; 4 µg/mL (≈ 9.79 µM) in the assay on Streptococcus mutans; 4 µg/mL (≈ 9.79 µM) in the assay on Staphylococcus aureus [2]; 2 µg/mL (≈ 4.9 µM) against Staphylococcus aureus [3]; 2 µg/mL (≈ 4.9 µM) against Staphylococcus aureus [4]; 2 µg/mL (≈ 4.9 µM) in the assay with Staphylococcus aureus [5]. Further, the MIC in the assay with Staphylococcus aureus [7] is 2 µg/mL (≈ 4.9 µM); against Staphylococcus aureus [8] it was 2 µg/mL (≈ 4.9 µM); in the assay with Pseudomonas aeruginosa [9] it was over 64 µg/mL; with Escherichia coli [10], 2 µg/mL (≈ 4.9 µM); against Pseudomonas aeruginosa [11], over 64 µg/mL; in the assay on Staphylococcus aureus [12] it was 2 µg/mL (≈ 4.9 µM). The MIC with Salmonella typhimurium is 8 µg/mL (≈ 19.6 µM); in the assay on Candida albicans it was 2 µg/mL (≈ 4.9 µM). In addition, the inhibition in vivo at 50 mg/kg with Mus musculus was 76.9%. For the same compound, the Ratio in the assay with Escherichia coli [6] is recorded as 16.
